From ChEMBL document CHEMBL4364248, “Discovery of 1,2,4-oxadiazole-Containing hydroxamic acid derivatives as histone deacetylase inhibitors potential application in cancer therapy” (Eur J Med Chem, 2019)
Active and inactive are the calls of the source. The rule behind the calls is not given here.

Legend:
[1] = test system: Daudi; assay: Antitumour activity against human Daudi cells xenografted in NOD/SCID mouse assessed as DNA damage at 10 mg/kg, iv treated on day 1,3 and 5 per week; assay type: functional, organism-based
Outline: (§1)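 Daudi s.c. xenografts in female NOD/SCID mice (5–6 weeks) were randomized six per group at 100–200 mm3. Dosing was 10 mg/kg i.v. or 20 mg/kg p.o. in 8% HP-β-CD on days 1, 3 and 5 weekly. Tumors were collected at study end for immunohistochemistry, with comparison to the control group.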

[2] = test system: JeKo-1; assay: Induction of apoptosis in human JeKo1 cells after 48 hrs by annexin V-FITC/propidium iodide staining-based flow cytometric method; assay type: functional, cell-based
Outline: (§2)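 Jeko-1 cells were grown in RPMI-1640 with 10% FBS at 37 °C under 5% CO2. They were exposed to 0, 10, 100 or 1000 nM for 48 h, then apoptosis induction was analysed.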

[3] = test system: SK-OV-3; assay: Antiproliferative activity against human SKOV3 cells after 72 hrs by MTT assay; assay type: functional, cell-based; conditions: SK-OV-3, 72 h
[4] = target: T1, Protein deacetylase HDAC6 (Homo sapiens) (UniProt Q9UBN7); assay: Inhibition of recombinant full length HDAC6 (unknown origin) using Ac-peptide-AMC as substrate at 100 nM after 1 hr by fluorescence assay relative to control
T1 sequence (whole entry): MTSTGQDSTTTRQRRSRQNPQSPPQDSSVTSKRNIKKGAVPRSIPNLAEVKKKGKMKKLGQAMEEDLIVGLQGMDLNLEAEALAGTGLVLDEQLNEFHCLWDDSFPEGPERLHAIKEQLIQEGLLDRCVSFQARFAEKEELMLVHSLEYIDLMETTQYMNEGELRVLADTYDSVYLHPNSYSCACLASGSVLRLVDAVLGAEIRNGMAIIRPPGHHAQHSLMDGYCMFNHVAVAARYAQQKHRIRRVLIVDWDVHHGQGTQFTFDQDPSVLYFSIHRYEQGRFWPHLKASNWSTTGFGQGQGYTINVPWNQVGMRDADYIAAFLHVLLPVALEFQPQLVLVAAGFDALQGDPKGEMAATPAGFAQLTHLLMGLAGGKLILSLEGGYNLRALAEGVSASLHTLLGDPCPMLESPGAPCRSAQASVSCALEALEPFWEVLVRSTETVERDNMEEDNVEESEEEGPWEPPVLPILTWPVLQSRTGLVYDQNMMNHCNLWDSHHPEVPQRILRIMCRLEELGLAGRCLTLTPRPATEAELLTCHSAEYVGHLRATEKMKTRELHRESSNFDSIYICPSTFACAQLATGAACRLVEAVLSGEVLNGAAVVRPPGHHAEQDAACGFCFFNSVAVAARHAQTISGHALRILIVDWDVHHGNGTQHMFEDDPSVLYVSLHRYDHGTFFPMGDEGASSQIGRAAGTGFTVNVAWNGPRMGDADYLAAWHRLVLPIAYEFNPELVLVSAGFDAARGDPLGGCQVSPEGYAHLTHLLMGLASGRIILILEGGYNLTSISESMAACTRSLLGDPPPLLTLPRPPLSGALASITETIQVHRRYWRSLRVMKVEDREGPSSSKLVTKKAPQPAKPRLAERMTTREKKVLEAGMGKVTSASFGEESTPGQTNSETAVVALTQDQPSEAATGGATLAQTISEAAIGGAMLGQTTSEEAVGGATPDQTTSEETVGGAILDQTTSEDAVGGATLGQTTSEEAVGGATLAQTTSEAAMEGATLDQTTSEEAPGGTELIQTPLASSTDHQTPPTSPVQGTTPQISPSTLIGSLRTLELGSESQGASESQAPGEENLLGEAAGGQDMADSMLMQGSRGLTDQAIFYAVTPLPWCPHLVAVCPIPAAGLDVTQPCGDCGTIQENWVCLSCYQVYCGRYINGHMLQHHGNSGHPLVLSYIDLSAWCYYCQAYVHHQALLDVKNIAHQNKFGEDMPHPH
Outline: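 Full-length recombinant HDAC1 or HDAC6 was incubated with compound, trypsin and Ac-peptide-AMC substrate for 1 h at room temperature. Fluorescence was read at ex 355/em 460 nm. Inhibition was calculated against the DMSO vehicle control.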

[5] = test system: JeKo-1; assay: Cell cycle arrest in human JeKo1 cells assessed as accumulation at G1 phase at 1000 nM after 24 hrs by propidium iodide staining based flow cytometric analysis (reference value: 63.16 %); assay type: functional
[6] = test system: Daudi; assay: Antitumour activity against human Daudi cells xenografted in NOD/SCID mouse assessed as increase in acetylated H4 expression at 10 mg/kg, iv treated on day 1,3 and 5 per week by immunohistochemical analysis; assay type: functional, organism-based; outline: as §1
[7] = Antiproliferative activity against human ARD cells after 72 hrs by MTT assay; assay type: functional, cell-based
[8] = Clearance in Sprague-Dawley rat at 5 mg/kg, po measured upto 24 hrs by LC-MS/MS analysis; assay type: ADME, organism-based; conditions: in vivo
Outline: (§3)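 SD rats (200-250 g), six per time point, given 5 mg/kg as a tail-vein bolus or orally. Blood was taken by cardiac puncture before dosing and at 5, 15, 30, 45 min and 1, 2, 4, 6, 8, 10, 12 and 24 h. Plasma was spun at 4000 g for 15 min at 4 °C and stored at -80 °C. Analysis was LC-MS/MS with multiple-reaction monitoring, followed by noncompartmental analysis.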

[9] = AUC ( 0 to t) in Sprague-Dawley rat at 5 mg/kg, iv measured upto 24 hrs by LC-MS/MS analysis; assay type: ADME, organism-based; parameters: dose 5 mg/kg, time < 24 hr, route intravenous; conditions: in vivo; outline: as §3
[10] = Toxicity in NOD/SCID mouse xenografted with human Daudi cells assessed as abnormal behavior at 10 mg/kg, iv treated on day 1,3 and 5 per week and measured for every 2 days; assay type: organism-based; conditions: in vivo, 48 h
Outline: (§4)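 Female NOD/SCID mice (5–6 weeks) bearing s.c. Daudi xenografts, six per group. Dosing was 10 mg/kg i.v. or 20 mg/kg p.o. in 8% HP-β-CD on days 1, 3 and 5 weekly. Behaviour was observed, and organ tissues were collected at sacrifice for H&E staining.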

[11] = Cmax in Sprague-Dawley rat at 5 mg/kg, po measured upto 24 hrs by LC-MS/MS analysis; assay type: ADME, organism-based; parameters: dose 5 mg/kg, route oral; conditions: in vivo; outline: as §3
[12] = test system: JeKo-1; assay: Cell cycle arrest in human JeKo1 cells assessed as accumulation at G2/M phase at 100 nM after 24 hrs by propidium iodide staining based flow cytometric analysis (reference value: 10.71 %); assay type: functional
[13] = test system: JeKo-1; assay: Induction of apoptosis in human JeKo1 cells assessed as early apoptotic cells at 100 nM after 48 hrs by annexin V-FITC/propidium iodide staining-based flow cytometric method (reference value: 3.34 %); assay type: functional; outline: as §2
[14] = target: Histone deacetylase 11 (Homo sapiens, UniProt Q96DB2); assay: Inhibition of recombinant full length human HDAC11 expressed in baculovirus infected Sf9 cells using Ac-peptide-AMC as substrate after 1 hr by fluorescence assay
[15] = Toxicity in NOD/SCID mouse xenografted with human Daudi cells at 20 mg/kg, po treated on day 1,3 and 5 per week and measured for every 2 days; assay type: organism-based; conditions: in vivo, 48 h; outline: as §4
[16] = target: Histone deacetylase 5 (Homo sapiens, UniProt Q9UQL6); assay: Inhibition of recombinant full length N-terminal GST-tagged human HDAC5 expressed in baculovirus infected Sf9 cells using Ac-peptide-AMC as substrate after 1 hr by fluorescence assay
Histone deacetylase 5, sequence (Q9UQL6 whole entry): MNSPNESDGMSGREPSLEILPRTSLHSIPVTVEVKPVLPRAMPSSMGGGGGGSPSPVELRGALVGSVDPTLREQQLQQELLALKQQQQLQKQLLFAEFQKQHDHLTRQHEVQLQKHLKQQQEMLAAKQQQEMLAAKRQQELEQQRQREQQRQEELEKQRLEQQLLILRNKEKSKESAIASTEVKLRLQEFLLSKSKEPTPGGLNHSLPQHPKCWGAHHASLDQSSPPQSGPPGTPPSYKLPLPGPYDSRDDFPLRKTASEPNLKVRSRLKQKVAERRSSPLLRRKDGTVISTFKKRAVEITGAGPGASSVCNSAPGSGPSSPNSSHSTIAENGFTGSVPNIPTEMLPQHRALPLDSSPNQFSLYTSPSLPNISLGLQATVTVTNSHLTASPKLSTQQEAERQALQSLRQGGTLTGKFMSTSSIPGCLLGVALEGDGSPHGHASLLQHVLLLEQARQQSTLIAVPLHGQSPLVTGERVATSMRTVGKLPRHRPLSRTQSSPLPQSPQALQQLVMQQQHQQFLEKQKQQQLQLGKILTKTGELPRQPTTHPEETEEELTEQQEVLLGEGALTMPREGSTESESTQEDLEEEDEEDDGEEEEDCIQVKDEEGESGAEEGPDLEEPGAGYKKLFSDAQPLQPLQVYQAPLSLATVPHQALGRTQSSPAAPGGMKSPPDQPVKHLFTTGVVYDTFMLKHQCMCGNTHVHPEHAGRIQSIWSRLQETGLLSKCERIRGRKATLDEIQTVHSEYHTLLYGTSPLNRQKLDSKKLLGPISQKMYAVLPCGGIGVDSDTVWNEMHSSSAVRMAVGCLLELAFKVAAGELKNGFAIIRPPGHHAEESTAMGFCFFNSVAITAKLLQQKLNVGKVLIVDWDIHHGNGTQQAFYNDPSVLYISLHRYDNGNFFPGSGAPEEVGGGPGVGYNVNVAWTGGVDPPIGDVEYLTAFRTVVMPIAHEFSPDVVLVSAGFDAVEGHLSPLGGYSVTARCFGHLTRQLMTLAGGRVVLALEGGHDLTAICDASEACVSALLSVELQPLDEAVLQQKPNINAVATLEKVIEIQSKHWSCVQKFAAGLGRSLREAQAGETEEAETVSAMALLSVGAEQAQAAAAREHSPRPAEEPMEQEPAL

Histone deacetylase 11, sequence (Q96DB2 whole entry): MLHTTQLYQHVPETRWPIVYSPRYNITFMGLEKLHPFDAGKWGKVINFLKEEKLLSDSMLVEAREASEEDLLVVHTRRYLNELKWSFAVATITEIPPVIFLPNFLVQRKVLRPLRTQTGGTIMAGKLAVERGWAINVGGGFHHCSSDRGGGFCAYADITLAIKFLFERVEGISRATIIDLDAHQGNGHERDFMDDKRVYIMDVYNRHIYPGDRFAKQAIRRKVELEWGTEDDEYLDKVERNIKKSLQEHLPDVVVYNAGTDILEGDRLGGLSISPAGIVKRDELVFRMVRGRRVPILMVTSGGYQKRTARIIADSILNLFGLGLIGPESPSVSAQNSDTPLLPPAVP

## Cc1ccc(CN2CCC(c3noc(CN(C)c4ncc(C(=O)NO)cn4)n3)CC2)cc1
[1]
  Activity: Active
[2]
  Activity: Dose-dependent effect
[3]
  IC50: 20.5 nM
[4]
  inhibition: 71%
[5]
  Activity: 82.86%
[6]
  Activity: Active
[7]
  IC50: 44.9 nM
[8]
  CL/F: 372 mL/min/kg
[9]
  AUC(0-t) at 24 h: 433 ng·h/mL
[10]
  Activity: Non-Toxic
[11]
  Cmax: 241 ng/mL
[12]
  Activity: 10.77%
[13]
  Activity: 28.3%
[14]
  IC50: > 10000 nM
[15]
  Activity: Non-Toxic
[16]
  IC50: 540 nM
